Env fusion inh – HIV envelope-mediated fusion inhibition | HeLa-JRFL Env/CEM21 cell fusion, luciferase | inhibition, % at 12.3 µM | 360,000 tested, 1.1% active | AID 651610;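 active means mean replicate inhibition score of at least 50 and every replicate individually at or above 50; inconclusive means only one of the two criteria met; inactive means mean below 50 and not all replicates reaching 50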
Glyco luc inh – N-linked glycosylation inhibition. D54 ERlucT glycosylation luciferase reporter, 24 h; percent of 100 nM tunicamycin response. reporter increase, % at 12.5 µM. 360,000 tested, 0.23% active;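 active means mean luciferase reporter signal, scaled so untreated is 0 and the glycosylation-blocking control 100, at or above a set limit in every replicate; inconclusive means mean reaches the limit but not every replicate does; inactive means mean below the limit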;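 further: luciferase carries N-glycosylation sites so blocking glycosylation raises the light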
FN deposition inh – fibronectin deposition inhibition | AH1F fibroblasts, Alexa488-fibronectin deposition fluorescence, overnight | inhibition, % at 12.6 µM | 350,000 tested, 0.086% active;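 active means mean inhibition across replicates of 30% or more, regardless of how many single replicates reach that level; inconclusive means mean under 30% yet at least half of replicates reach 30%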
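Material – AH1F fibroblast monolayer, labelled fibronectin deposition · Reagent – labelled fibronectin 24 nM · Timing – 1 h adhesion, overnight exposure · Measured by – fluorescence at 485 nm excitation, 525 nm emission · Read-out – inhibition of fibronectin deposition signal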
AF4-AF9 inh – MLL-AF4/AF9 protein interaction inhibition | P42568 | AlphaScreen, biotin-AF4 peptide binding to FLAG-AF9 | inhibition, % at 10 µM | 350,000 tested, 0.47% active | AID 651704;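 active means every replicate reaching a set inhibition limit, whatever the replicate mean, cut at about 25% in these data; inconclusive means mean inhibition reaches that limit but some replicates miss it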
Target sequence (P42568 whole entry, looked up): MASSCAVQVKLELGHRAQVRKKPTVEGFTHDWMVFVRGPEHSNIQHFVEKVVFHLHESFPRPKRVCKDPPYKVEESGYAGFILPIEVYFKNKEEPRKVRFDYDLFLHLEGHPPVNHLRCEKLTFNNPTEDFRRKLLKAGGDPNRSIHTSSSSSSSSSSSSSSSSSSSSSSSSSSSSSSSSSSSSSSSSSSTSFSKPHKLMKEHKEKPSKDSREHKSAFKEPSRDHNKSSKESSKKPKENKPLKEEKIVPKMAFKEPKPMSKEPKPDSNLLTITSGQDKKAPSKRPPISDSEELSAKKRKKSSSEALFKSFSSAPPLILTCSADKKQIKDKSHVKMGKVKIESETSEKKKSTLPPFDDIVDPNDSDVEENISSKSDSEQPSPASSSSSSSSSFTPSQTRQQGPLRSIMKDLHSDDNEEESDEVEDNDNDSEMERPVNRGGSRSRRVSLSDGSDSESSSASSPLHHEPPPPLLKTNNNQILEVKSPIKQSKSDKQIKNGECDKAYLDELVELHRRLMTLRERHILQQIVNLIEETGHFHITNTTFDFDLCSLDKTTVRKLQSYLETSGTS
PAX8 reporter – inhibitors of PAX8 transcriptional activity in RMG-I cells; RMG-I TPO-luciferase reporter, SteadyGlo, 24 h; AID 652154; inhibition, % at 12.6 µM; 360,000 tested, 1.2% active;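 active means mean replicate inhibition at least 60% with every replicate also reaching 60%; inconclusive means only one of the two criteria is met; inactive means mean below 60% and not all replicates reaching 60%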;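 further: luciferase light reporting Pax8 driven TPO promoter activity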
EWS-Fli inh – inhibitors of EWS/Fli oncoprotein transcriptional activity; A673 NR0B1-luciferase reporter, viability-normalised; inhibition, % at 12.6 µM; 350,000 tested, 0.67% active; AID 651661;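 active means mean inhibition of at least 50% after viability correction, with every replicate also passing that limit; inconclusive means mean reaches 50% but only one of two replicates passes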;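 further: firefly luciferase signal divided by Alamar Blue viability fluorescence both relative to DMSO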
A number is an active result; 0 = inactive; ? = inconclusive; - = not tested or not shown; [ ] = remark or other dose. In the library only some 2.5% were active in any assay of this set; here they are far more common.

SMILES	Env fusion inh	Glyco luc inh	FN deposition inh	AF4-AF9 inh	PAX8 reporter	EWS-Fli inh
O=C(C[C@@H]1CC[C@@H]2[C@H](COC[C@H](O)CN2Cc2ccc(Oc3ccccc3)cc2)O1)N1CCN(c2ccccc2)CC1	0	-	0	0	61.7	0
Cc1ccc(S(=O)(=O)N(C)C[C@H]2OCc3cnnn3CCCC(=O)N([C@H](C)CO)C[C@H]2C)cc1	0	0	0	0	?	0
O=C1CC(NS(=O)(=O)c2cccs2)CN1c1ccc(F)cc1 (stereo not drawn)	0	0	0	0	0	0
CNC[C@@H]1Oc2c(NC(=O)Nc3ccc4c(c3)OCO4)cccc2C(=O)N([C@H](C)CO)C[C@H]1C	0	-	0	0	0	0
Cc1noc(C)c1S(=O)(=O)N(C)C[C@H]1OCCCC[C@H](C)Oc2ccc(NC(=O)Nc3ccc(F)cc3)cc2C(=O)N([C@H](C)CO)C[C@@H]1C	0	-	0	0	0	0
O=C(C[C@H]1C=C[C@@H](NC(=O)c2cccnc2)[C@@H](CO)O1)NCc1ccc(Cl)c(Cl)c1	0	-	0	0	0	0
C[C@@H]1CCCCO[C@@H](CN(C)CC2CCCCC2)[C@H](C)CN([C@H](C)CO)C(=O)c2cc(NC(=O)Nc3ccc(F)cc3)ccc2O1	75.1[16.7 µM]	-	-	0	0	0
CCOC(=O)c1c(NC(=O)c2cc3n(n2)C(C(F)(F)F)CC(c2cccs2)N3)sc(C)c1C (stereo not drawn)	0	98	-	-	0	-
CCS(=O)(=O)N1Cc2ccccc2CC1C(=O)NCC12CC3CC(CC(C3)C1)C2 (stereo not drawn)	85.5	0	0	-	0	-
Cn1cnc([N+](=O)[O-])c1S(=O)(=O)Nc1ccccc1	0	0	0	0	0	0
CCNC(=S)NNC(=O)c1cc(-c2cccc(OC)c2)nc2ccccc12	0	0	0	-	0	-
Cc1ccc(S(=O)(=O)NCC[C@@H]2CC[C@H](NC(=O)c3cccc(F)c3)[C@@H](CO)O2)cc1	0	-	-	0	0	0
CC(=O)c1cccc(Nc2nc(-c3cccc([N+](=O)[O-])c3)cs2)c1	72	0	0	-	-	-
CCn1ccnc1CNC(=O)CC1C(=O)NCCN1Cc1ccccc1F (stereo not drawn)	0	0	0	0	0	0
CCCS(=O)(=O)NC(=O)C1(C)CCN(C(=O)COc2ccc(Cl)cc2Cl)C1 (stereo not drawn)	55.7	0	0	0	0	0
Cc1ccc(-n2nnnc2CNC(=O)c2ccc(Br)o2)cc1C	0	0	0	0	0	-
CCN1/C(=C/c2ccc3cc(C)ccc3[n+]2CC)Sc2ccccc21	0	0	0	0	93	0
COc1ccc(-c2ccc3c(c2)[C@H]2[C@H](CCN2S(=O)(=O)c2ccccc2C)[C@H](CO)N3C)cc1	-	-	0	-	69	0
COCC(=O)N1C[C@H](C)[C@H](OC)CN(C)C(=O)c2cc(NS(C)(=O)=O)ccc2OC[C@H]1C	0	-	0	0	0	0
Cc1noc(C)c1COc1ccc(C(=O)NNC(=O)c2ccccc2F)cc1	-	26.8	-	-	-	-
CCCNC(=O)[C@H]1[C@H](CO)[C@H]2Cn3c(ccc(-c4ccc(OC)cc4)c3=O)[C@H]2N1CCC	-	-	-	0	-	0
COCC(=O)Nc1ccc2c(c1)[C@H]1C[C@@H](CC(=O)NCc3ccc(-c4ccccc4)cc3)O[C@@H](CO)[C@H]1O2	0	-	-	0	0	0
Cc1ccc(S(=O)(=O)Nc2ccc3c(c2)C(=O)N([C@@H](C)CO)C[C@H](C)[C@@H](CN(C)S(=O)(=O)c2ccccc2)OCCCC[C@H](C)O3)cc1	0	-	0	0	0	0
CCN(Cc1ccc(OC)c(F)c1)C(C)C(=O)Nc1ccc(S(=O)(=O)N2CCCC2)cc1 (stereo not drawn)	57	0	0	0	0	0
COc1ccc(C(=O)NC(=S)NNC(=O)COc2ccccc2)cc1	0	0	0	0	109	0
O=C1Nc2ccccc2N=C(c2ccc3c(c2)OCO3)C1N(C(=O)c1ccc2ccccc2c1)C1CC1 (stereo not drawn)	56	0	0	0	0	0

Source: PubChem
